In paper PMC10205660 (Chemistry (Weinheim an der Bergstrasse, Germany), 2023):
Where two headings read alike, the source gives them in different places.

Tests used:
Type in all cases: cell-based
MCF7 (breast cancer) = experiment: Antiproliferative activity, MCF7
K562 (leukemia) = experiment: Antiproliferative activity, K562
A549 (lung cancer) = experiment: Antiproliferative activity, A549; settings: Homo sapiens
[1] = tested on: MCF7, K562 and A549 cell lines; experiment: Antiproliferative activity, statements in text without a single cell line; settings: for antiproliferative activity at highest concentration: at 4 μM; for fold reduction in activity compared to cruentaren A: versus cruentaren A, cell line not stated
[2] = tested on: Hsp90-dependent client proteins (pAkt, Cyclin D1, GLUT1), Hsp70, Hsp90 in MCF7 cells; settings: MCF7, 48 h, Western blot; versus vehicle 0.25% DMSO
How it was run: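 MCF7 cells exposed to test compound at the stated amounts for 48 h, alongside vehicle (0.25% DMSO) and 1 μM geldanamycin as the reference Hsp90 inhibitor. Cell lysates were immunoblotted for pAkt, Cyclin D1, GLUT1, Hsp70, Hsp90 and F1F0 ATP synthase.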

[3] = Homo sapiens, MCF7, read-out: IC50 values MCF7
[4] = Homo sapiens, K562, read-out: IC50 values K562
[5] = A549, read-out: IC50 values A549
[6] = Homo sapiens, MCF7, read-out: IC50 values MCF7, MCF7
[7] = Homo sapiens, K562, read-out: IC50 values K562, K562

| SMILES | IC50 (MCF7 (breast cancer); [3]) [nM] | IC50 (K562 (leukemia); [4]) [nM] | IC50 (A549 (lung cancer); [5]) [nM] | IC50 (MCF7 (breast cancer); [6]) [nM] | IC50 (K562 (leukemia); [7]) [nM] | further results |
| --- | --- | --- | --- | --- | --- | --- |
| CCC[C@H](O)[C@@H](C)C(=O)NC/C=C\C[C@@H](C)[C@@H](O)[C@H](C)[C@@H]1C/C=C\C[C@H](C)[C@H](OC(=O)CN)Cc2cc(OC)cc(O)c2C(=O)O1 [Compound 3, (3S,8S,9R,Z)-14-hydroxy-3-((2S,3R,4R,Z)-3-hydroxy-8-((2R,3S)-3-hydroxy-2-methylhexanamido)-4-methyloct-6-en-2-yl)-12-methoxy-8-methyl-1-oxo-3,4,7,8,9,10-hexahydro-1H-benzo[c][1]oxacyclododecin-9-yl glycinate] | 87.5 | 14.8 | 1740 | – | – | fold difference of IC50 versus cruentaren A (K562 (leukemia); K562, versus cruentaren A): 10 fold |
| CCC[C@H](O)[C@@H](C)C(=O)NC/C=C\C[C@@H](C)[C@@H](O)[C@H](C)[C@@H]1C/C=C\C[C@H](C)[C@H](OC(C)=O)Cc2cc(OC)cc(O)c2C(=O)O1 [Compound 10, (3S,8S,9R,Z)-14-hydroxy-3-((2S,3R,4R,Z)-3-hydroxy-8-((2R,3S)-3-hydroxy-2-methylhexanamido)-4-methyloct-6-en-2-yl)-12-methoxy-8-methyl-1-oxo-3,4,7,8,9,10-hexahydro-1H-benzo[c][1]oxacyclododecin-9-yl acetate] | – | – | 1960 | 174 | 1160 | IC50 (MCF7 (breast cancer); Homo sapiens, MCF7, read-out: IC50 MCF7, MCF7): 170 nM; IC50 (K562 (leukemia); Homo sapiens, K562, read-out: IC50 K562, K562): 1160 nM; IC50 (A549 (lung cancer); A549, read-out: IC50 A549): 1960 nM |
| CCC[C@H](O)[C@@H](C)C(=O)NC/C=C\C[C@@H](C)[C@@H](OC(C)=O)[C@H](C)[C@@H]1C/C=C\C[C@H](C)[C@H](OC(C)=O)Cc2cc(OC)cc(O)c2C(=O)O1 [Compound 11, (2R,3R,4R,Z)-2-((3S,8S,9R,Z)-9-acetoxy-14-hydroxy-12-methoxy-8-methyl-1-oxo-3,4,7,8,9,10-hexahydro-1H-benzo[c][1]oxacyclododecin-3-yl)-8-((2R,3S)-3-hydroxy-2-methylhexanamido)-4-methyloct-6-en-3-yl acetate] | > 4000 | > 4000 | > 4000 | – | – | antiproliferative activity at highest concentration [1]: inactive |
| CCC[C@H](O)[C@@H](C)C(=O)NC/C=C\C[C@@H](C)[C@@H](O)[C@H](C)[C@@H]1C/C=C\C[C@H](C)[C@H](OC(=O)[C@H](N)C(C)C)Cc2cc(OC)cc(O)c2C(=O)O1 [Compound 5, (3S,8S,9R,Z)-14-hydroxy-3-((2S,3R,4R,Z)-3-hydroxy-8-((2R,3S)-3-hydroxy-2-methylhexanamido)-4-methyloct-6-en-2-yl)-12-methoxy-8-methyl-1-oxo-3,4,7,8,9,10-hexahydro-1H-benzo[c][1]oxacyclododecin-9-yl D-valinate] | – | – | 1330 | 101 | 968 | – |
| CCC[C@H](OC(C)=O)[C@@H](C)C(=O)NC/C=C\C[C@@H](C)[C@@H](OC(C)=O)[C@H](C)[C@@H]1C/C=C\C[C@H](C)[C@H](OC(C)=O)Cc2cc(OC)cc(O)c2C(=O)O1 [Compound 9, (2R,3R,4R,Z)-2-((3S,8S,9R,Z)-9-acetoxy-14-hydroxy-12-methoxy-8-methyl-1-oxo-3,4,7,8,9,10-hexahydro-1H-benzo[c][1]oxacyclododecin-3-yl)-8-((2R,3S)-3-acetoxy-2-methylhexanamido)-4-methyloct-6-en-3-yl acetate] | > 4000 | > 4000 | > 4000 | – | – | antiproliferative activity at highest concentration [1]: inactive |
| CCC[C@H](OC(=O)[C@H](N)Cc1ccccc1)[C@@H](C)C(=O)NC/C=C\C[C@@H](C)[C@@H](O)[C@H](C)[C@@H]1C/C=C\C[C@H](C)[C@H](OC(=O)[C@H](N)Cc2ccccc2)Cc2cc(OC)cc(O)c2C(=O)O1 [Compound 7, (2R,3S)-1-(((5R,6R,7S,Z)-7-((3S,8S,9R,Z)-9-((D-phenylalanyl)oxy)-14-hydroxy-12-methoxy-8-methyl-1-oxo-3,4,7,8,9,10-hexahydro-1H-benzo[c][1]oxacyclododecin-3-yl)-6-hydroxy-5-methyloct-2-en-1-yl)amino)-2-methyl-1-oxohexan-3-yl D-phenylalaninate] | – | – | 2460 | 51 | 65 | IC50 (MCF7 (breast cancer); read-out: IC50 values MCF7, MCF7): 51.3 nM; IC50 (K562 (leukemia); read-out: IC50 values K562, K562): 64.6 nM |
| CCC[C@H](OC(C)=O)[C@@H](C)C(=O)NC/C=C\C[C@@H](C)[C@@H](O)[C@H](C)[C@@H]1C/C=C\C[C@H](C)[C@H](OC(C)=O)Cc2cc(OC)cc(O)c2C(=O)O1 [Compound 8, (2R,3S)-1-(((5R,6R,7S,Z)-7-((3S,8S,9R,Z)-9-acetoxy-14-hydroxy-12-methoxy-8-methyl-1-oxo-3,4,7,8,9,10-hexahydro-1H-benzo[c][1]oxacyclododecin-3-yl)-6-hydroxy-5-methyloct-2-en-1-yl)amino)-2-methyl-1-oxohexan-3-yl acetate] | 574 | 1280 | 3360 | – | – | – |
| CCC[C@H](O)[C@@H](C)C(=O)NC[C@H](O)[C@H](O)C[C@@H](C)[C@@H](O)[C@H](C)[C@@H]1C/C=C\C[C@H](C)[C@H](O)Cc2cc(OC)cc(O)c2C(=O)O1 [Compound 14, (2R,3S)-N-((2S,3R,5R,6R,7S)-7-((3S,8S,9R,Z)-9,14-dihydroxy-12-methoxy-8-methyl-1-oxo-3,4,7,8,9,10-hexahydro-1H-benzo[c][1]oxacyclododecin-3-yl)-2,3,6-trihydroxy-5-methyloctyl)-3-hydroxy-2-methylhexanamide] | – | – | 1540 | 189 | 1270 | fold reduction in activity compared to cruentaren A [1]: ~ 40 fold |
| COC1=C2C[C@@H](C)C[C@H](OC)[C@H](O)[C@@H](C)/C=C(\C)[C@H](OC(N)=O)[C@@H](OC)/C=C\C=C(/C)C(=O)NC(=CC1=O)C2=O [geldanamycin, reference compound] | – | – | – | – | – | levels of Hsp70 and Hsp90 (heat shock response) [2]: increased |
| CCC[C@H](O)[C@@H](C)C(=O)NCCCC[C@@H](C)[C@@H](O)[C@H](C)[C@@H]1CCCC[C@H](C)[C@H](O)Cc2cc(OC)cc(O)c2C(=O)O1 [Compound 12, (2R,3S)-N-((5R,6R,7S)-7-((3S,8S,9R)-9,14-dihydroxy-12-methoxy-8-methyl-1-oxo-3,4,5,6,7,8,9,10-octahydro-1H-benzo[c][1]oxacyclododecin-3-yl)-6-hydroxy-5-methyloctyl)-3-hydroxy-2-methylhexanamide] | – | – | 4000 | 179 | 1390 | – |
| CCC[C@H](O)[C@@H](C)C(=O)NC/C=C\C[C@@H](C)[C@@H](O)[C@H](C)[C@@H]1C/C=C\C[C@H](C)[C@H](OC(=O)[C@H](N)Cc2ccccc2)Cc2cc(OC)cc(O)c2C(=O)O1 [Compound 6, (3S,8S,9R,Z)-14-hydroxy-3-((2S,3R,4R,Z)-3-hydroxy-8-((2R,3S)-3-hydroxy-2-methylhexanamido)-4-methyloct-6-en-2-yl)-12-methoxy-8-methyl-1-oxo-3,4,7,8,9,10-hexahydro-1H-benzo[c][1]oxacyclododecin-9-yl D-phenylalaninate] | – | – | 1280 | 114 | 1120 | – |
| CCC[C@H](O)[C@@H](C)C(=O)NC/C=C/C[C@@H](C)[C@@H](O)[C@H](C)[C@@H]1C/C=C\C[C@H](C)[C@H](O)Cc2cc(OC)cc(O)c2C(=O)O1 [Compound 16, (2R,3S)-N-((5R,6R,7S,E)-7-((3S,8S,9R,Z)-9,14-dihydroxy-12-methoxy-8-methyl-1-oxo-3,4,7,8,9,10-hexahydro-1H-benzo[c][1]oxacyclododecin-3-yl)-6-hydroxy-5-methyloct-2-en-1-yl)-3-hydroxy-2-methylhexanamide] | – | – | 1750 | 6.37 | 48.3 | levels of Hsp70 and Hsp90 (heat shock response) [2]: remained at the same level as vehicle control |
| CCC[C@H](O)[C@@H](C)C(=O)NC[C@@H]1C[C@@H]1C[C@@H](C)[C@@H](O)[C@H](C)[C@@H]1C/C=C\C[C@H](C)[C@H](O)Cc2cc(OC)cc(O)c2C(=O)O1 [Compound 15, (2R,3S)-N-(((1R,2R)-2-((2R,3R,4S)-4-((3S,8S,9R,Z)-9,14-dihydroxy-12-methoxy-8-methyl-1-oxo-3,4,7,8,9,10-hexahydro-1H-benzo[c][1]oxacyclododecin-3-yl)-3-hydroxy-2-methylpentyl)cyclopropyl)methyl)-3-hydroxy-2-methylhexanamide] | – | – | 1240 | 520 | 1120 | fold reduction in activity compared to cruentaren A [1]: 100 fold |
| CCC[C@H](O)[C@@H](C)C(=O)NC/C=C\C[C@@H](C)[C@@H](O)[C@H](C)[C@@H]1C/C=C\C[C@H](C)[C@H](OC(=O)[C@@H](C)N)Cc2cc(OC)cc(O)c2C(=O)O1 [Compound 4, (3S,8S,9R,Z)-14-hydroxy-3-((2S,3R,4R,Z)-3-hydroxy-8-((2R,3S)-3-hydroxy-2-methylhexanamido)-4-methyloct-6-en-2-yl)-12-methoxy-8-methyl-1-oxo-3,4,7,8,9,10-hexahydro-1H-benzo[c][1]oxacyclododecin-9-yl D-alaninate] | – | – | 2450 | 55.5 | 1320 | levels of Hsp70 and Hsp90 (heat shock response) [2]: remained at the same level as vehicle control |
| CCC[C@H](O)[C@@H](C)C(=O)NC/C=C\C[C@@H](C)[C@@H](O)[C@H](C)[C@@H]1C/C=C\C[C@H](C)C(=O)Cc2cc(OC)cc(O)c2C(=O)O1 [Compound 2, (2R,3S)-3-hydroxy-N-((5R,6R,7S,Z)-6-hydroxy-7-((3S,8S,Z)-14-hydroxy-12-methoxy-8-methyl-1,9-dioxo-3,4,7,8,9,10-hexahydro-1H-benzo[c][1]oxacyclododecin-3-yl)-5-methyloct-2-en-1-yl)-2-methylhexanamide] | 972 | 1280 | 1640 | – | – | – |
